Source: PubChem BioAssay (The Scripps Research Institute Molecular Screening Center)
Jurkat viability – cytotoxic compounds reducing Jurkat cell viability; Jurkat E6.1 viability, ATP luminescence, 48 h; inhibition, % at 4 µM; hit rate 1.2% among 56,000;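 active = inhibition above the mean inhibition of all tested compounds plus 3 SD, cut at about 28% in these data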
HTR1A agonist – 5-HT1a (human) receptor agonism; P08908; CHO 5-HT1a Ga15 NFAT-bla reporter, FRET ratio; 0% basal, 100% maximal reference agonist; activation, % at 10 µM; hit rate 0.56% among 65,000; AID 567;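 active = activation above the screen-wide mean activation plus 3 SD, cut at about 19% in these data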
Target sequence (P08908 whole entry, looked up): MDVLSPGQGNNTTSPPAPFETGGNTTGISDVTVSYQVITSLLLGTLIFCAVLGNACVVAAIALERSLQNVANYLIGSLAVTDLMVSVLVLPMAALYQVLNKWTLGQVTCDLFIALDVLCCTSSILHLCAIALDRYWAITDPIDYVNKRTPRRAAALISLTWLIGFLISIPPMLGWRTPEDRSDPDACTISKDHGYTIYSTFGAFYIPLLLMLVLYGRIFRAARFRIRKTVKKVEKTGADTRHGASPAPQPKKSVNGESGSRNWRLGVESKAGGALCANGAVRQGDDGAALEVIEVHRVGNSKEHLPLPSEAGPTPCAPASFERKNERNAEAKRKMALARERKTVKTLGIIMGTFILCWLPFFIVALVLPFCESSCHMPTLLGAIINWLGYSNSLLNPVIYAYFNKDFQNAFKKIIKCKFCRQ
HEK293 NFkB inh – lowers PMA/ionomycin-induced NF-kB signal in HEK293 cells; hit rate 0.21% among 62,000; inhibition, % at 3 µM; HEK-293 NF-kB luciferase reporter, luminescence;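 active = inhibition above the mean of all tested compounds plus 3 SD, cut at about 40% in these data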
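Reagent: PMA plus ionomycin mix as NF-kB-activating stimulus. Assay system: NF-kB luciferase reporter HEK-293 cells. Technique: luminescence from luciferase substrate reagent. Incubation: 1 h compound pre-incubation, 16 h PMA/ionomycin at 37 °C. Benchmarks: DMSO only as uninhibited control, 10 µM reference inhibitor as full inhibition. Repeats: tested once.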
5HT1E antag – 5-HT1E (human) receptor antagonism; inhibition, % at 6 µM; hit rate 0.99% among 65,000; P28566; AID 571; CHO 5-HT1E Ga15 NFAT-bla reporter, FRET, antagonist;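 active = inhibition above a set limit, the mean inhibition across every tested compound plus 3 SD, cut at about 29% in these data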;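 also: signal is the 460 over 535 nm emission ratio of beta-lactamase substrate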
HTR1E agonist – 5-HT1E (human) receptor agonism; P28566; activation, % at 6 µM; CHO 5-HT1E Ga15 NFAT-bla reporter, FRET; 0% DMSO wells, 100% control agonist wells; hit rate 0.69% among 65,000;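 active = activation above a set limit, the screen-wide mean activation plus 3 SD, cut at about 8.5% in these data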
5-HT1A blocker – blocks the human serotonin 5-HT1a receptor; P08908; CHO 5-HT1a Ga15 NFAT-bla reporter, antagonist mode; inhibition, % at 10 µM; hit rate 0.68% among 62,000; AID 612;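 active = inhibition above the mean of all tested compounds plus 3 SD, cut at about 43% in these data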;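 also: receptor stimulated by 5-CT agonist at 100 nM near EC80; beta-lactamase reporter measured by ratiometric fluorescence of a cleavable substrate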
A number is an active result; i = inactive; nt = not tested or not shown. An excerpt weighted towards active compounds, which were near 3.3% of everything screened.

SMILES	Jurkat viability	HTR1A agonist	HEK293 NFkB inh	5HT1E antag	HTR1E agonist	5-HT1A blocker
O=c1c2cc3ccccc3n2cnn1Cc1ccccc1F	50	i	i	i	i	i
Cc1nc(NC2=NCN(CCCN3CCOCC3)CN2)nc2c(C)cccc12	i	i	i	i	15	i
N#CCCn1cc(/C=N/O)c(-c2ccc(-c3ccccc3)cc2)n1	43.0	i	i	i	i	i
COC(=O)C(NC=O)C(O)(Cc1ccccc1)C(F)(F)F (configuration not stated)	i	i	i	i	i	i
CCCOc1ccccc1C1CC(=O)NC2=C1C(=O)CCC2 (configuration not stated)	95	i	i	i	i	i
Cn1c(=O)c2c(-c3ccncc3)c3c(nc2n(C)c1=O)-c1ccccc1C3=O	i	i	i	i	i	i
CCOC(=O)N1CCC(NC(=O)c2ccc3c(c2)sc2nc(-c4ccccc4)cn23)CC1	i	i	i	i	i	i
O=C(CCCc1nc(-c2ccc(Cl)cc2)no1)Nc1cccnc1	42	i	i	i	i	i
COCCn1c(COc2cccc(OC)c2)nnc1SCC(=O)N1CCOCC1	i	i	i	i	19	i
Cc1c(C)[n+](=O)c2c(n1[O-])CCCCC2	i	i	i	i	22.9	i
CC1CCN(CCCNC(=O)CN2CCN(Cc3ccc(Cl)cc3)C2=O)CC1	i	i	i	31.1	i	i
CN1C(=O)c2cccc(NC(=O)CCc3ccccc3)c2C1=O	i	i	i	i	i	i
Cc1nn(-c2ccccc2)c2c1C(O)n1c(nc3ccccc31)S2 (configuration not stated)	i	i	i	i	i	i
CCCCc1c(O)nc(SCC(=O)N2CCOCC2)[nH]c1=O	nt	i	i	i	i	i
O=c1cc(CN2CCN(C/C=C/c3ccccc3)CC2)c2cc(O)ccc2o1	i	i	i	i	i	44.0
Cc1ccc2[nH]c(=O)c(CN(Cc3ccccc3Cl)C(=O)N3CCOCC3)cc2c1	i	i	i	i	i	i
O=C1c2[nH]nc(-c3ccccc3O)c2C(c2ccc(F)cc2)N1Cc1ccco1 (configuration not stated)	i	i	i	i	i	53.0
CCC1CCCCN1C(=O)CSc1nnc(-c2cccs2)o1 (configuration not stated)	i	28.4	i	i	i	i
CCN1CCN(c2nc3c(c(=O)[nH]c(=O)n3C)n2CCCSc2ncccn2)CC1	i	62	i	i	i	i
COc1ccc(Nc2nc(N)nc(CSc3n[nH]c(-c4ccccc4)n3)n2)cc1	i	i	i	42.1	i	i
CCOc1ccc(C2CC(=O)NC3=C2C(=O)CCC3)cc1 (configuration not stated)	i	i	i	i	i	i
CCn1cc(C(=O)N2CCCc3ccccc32)c2cc(OC)c(OC)cc2c1=O	nt	i	i	i	i	i
Cc1ccc(-c2nnc(N3CCCCC3)c3ccccc23)cc1S(=O)(=O)N1CCN(C)CC1	i	i	i	30.6	i	i
Cc1cnn(-c2nc(-c3cccs3)cc(C(F)(F)F)n2)c1	i	i	i	29	i	i
C=CCN(C(=O)Cn1c(C(=O)OC)cc2oc(C)cc21)c1ccccc1	i	i	i	i	i	i
SMILES	Jurkat viability	HTR1A agonist	HEK293 NFkB inh	5HT1E antag	HTR1E agonist	5-HT1A blocker
O=C(c1csc2c1CCCCC2)N1CCN(c2ncccn2)CC1	i	i	i	i	i	i
Cc1ccc(S(=O)(=O)/N=C(\CN2CCCCC2)N2CCOCC2)cc1	i	i	i	i	i	i
CCCCCCNC(=O)c1c(N)n(/N=C/c2ccco2)c2nc3ccccc3nc12	i	31	i	i	i	i
Cc1cccc(-c2c3c(=O)n(C)c(=O)n(C)c3c3cccnn23)c1	i	i	i	i	i	i
Cc1ccc(-c2nnc3c4ccccc4c(C)nn23)cc1S(=O)(=O)N1CCN(C)CC1	i	i	i	i	i	i
CCOC(=O)C1CCCN(C(=O)c2sc3nc(-c4ccc(OC)cc4)cn3c2C)C1 (configuration not stated)	i	i	i	i	i	i
CCNc1nc(NC(C)(C)C)nc(N(C#N)CC)n1	i	i	i	29	i	i
